According to ChEMBL document CHEMBL4041496, “Natural-Based Indirubins Display Potent Cytotoxicity toward Wild-Type and T315I-Resistant Leukemia Cell Lines” (J Nat Prod, 2016):
The source made the active and inactive calls. No rule for the calls is given here.

Assays:
KCL-22 [1] = assay: Cytotoxicity against human KCL22 cells assessed as reduction in cell viability at 1 uM after 48 hrs by MTS assay; type: functional, cell-based
How it was run: (§1)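 Single-concentration screen: KCL-22 cells, or KCL-22 cells expressing T315I mutant Bcr-Abl, grown in RPMI-1640 with 10% FBS. Cells were seeded at 10 000/well, held overnight at 37 °C in 5% CO2, then exposed to 1 μM compound for 48 h, with DMSO as vehicle control. Viability was read by MTS tetrazolium-to-formazan conversion, absorbance 490 nm, in triplicate.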

KCL-22 [2] = assay: Cytotoxicity against human KCL22 cells harboring ABL1 T315I mutant assessed as reduction in cell viability at 1 uM after 48 hrs by MTS assay; type: functional, cell-based; how it was run: as §1

SMILES | Activity (KCL-22 [1]) | Activity (KCL-22 [2])
O=C1Nc2c(cccc2C(F)(F)F)/C1=C1/Nc2ccc(C(=O)O)cc2/C1=N\O | inactive | inactive
COC(=O)c1ccc2c(c1)C(=N\OCCN1CCNCC1)/C(=C1/C(=O)Nc3c(Br)cccc31)N2 | inactive | inactive
COC(=O)c1ccc2c(c1)NC(=C1\C(=O)Nc3c(Br)cccc31)/C2=N/O | inactive | inactive
O=C1Nc2c(cccc2C(F)(F)F)/C1=C1/Nc2cc(C(=O)O)ccc2/C1=N\OCCN1CCNCC1 | inactive | inactive
O=C1Nc2c(Cl)cccc2/C1=C1/Nc2ccccc2/C1=N\O | inactive | inactive
COC(=O)c1ccc2c(c1)NC(=C1\C(=O)Nc3c1cccc3C(F)(F)F)/C2=N/O | inactive | inactive
O=C1Nc2c(Br)cccc2/C1=C1/Nc2ccc(-c3nnn[nH]3)cc2C1=O | inactive | inactive
COC(=O)c1ccc2c(c1)N/C(=C1\C(=O)Nc3c(Br)cccc31)C2=O | inactive | inactive
O=C1Nc2c(cccc2C(F)(F)F)/C1=C1/Nc2ccc(-c3nnn[nH]3)cc2/C1=N\O | inactive | inactive
O=C1Nc2c(I)cccc2/C1=C1/Nc2ccccc2/C1=N\O | inactive | inactive
O=C1Nc2cc(Br)c([N+](=O)[O-])cc2/C1=C1/Nc2ccccc2C1=O | inactive | inactive
COC(=O)c1ccc2c(c1)C(=O)/C(=C1/C(=O)Nc3c(Br)cccc31)N2 | inactive | inactive
Nc1cc2c(cc1Br)NC(=O)/C2=C1\Nc2ccccc2\C1=N/O | inactive | inactive
CC(=O)O/N=C1/C(=C2/C(=O)Nc3cc(Br)c(C)cc32)Nc2ccccc21 | inactive | inactive
COC(=O)c1ccc2c(c1)C(=O)/C(=C1/C(=O)N(C)c3c(Br)cccc31)N2 | inactive | inactive
O=C1Nc2c(cccc2C(F)(F)F)/C1=C1/Nc2ccc(-c3nnn[nH]3)cc2C1=O | inactive | inactive
O=C1Nc2ccccc2/C1=C1/Nc2cc(Br)ccc2/C1=N\O | inactive | inactive
O=C1Nc2ccccc2/C1=C1/Nc2cc(Br)ccc2C1=O | inactive | inactive
O=C1Nc2c(cccc2C(F)(F)F)/C1=C1/Nc2cc(C(=O)O)ccc2/C1=N\O | inactive | inactive
O=C1Nc2c(F)cccc2/C1=C1/Nc2ccccc2C1=O | inactive | inactive
COC(=O)c1ccc2c(c1)C(=N\O)/C(=C1/C(=O)Nc3c(Br)cccc31)N2 | inactive | inactive
CN1C(=O)/C(=C2\Nc3ccccc3C2=O)c2cccc(Cl)c21 | inactive | inactive
CN1C(=O)/C(=C2\Nc3ccccc3C2=O)c2cccc(I)c21 | inactive | inactive
O=C1Nc2c(Br)cccc2/C1=C1/Nc2ccccc2C1=O | inactive | inactive
O=C1Nc2cc(Cl)c(Cl)cc2/C1=C1/Nc2ccccc2C1=O | inactive | inactive
CN1C(=O)/C(=C2\Nc3ccccc3\C2=N/O)c2cccc(Cl)c21 | inactive | inactive

SMILES | Activity (KCL-22 [1]) | Activity (KCL-22 [2])
O=C1Nc2c(Cl)cccc2/C1=C1/Nc2ccccc2C1=O | inactive | inactive
O=C1Nc2c(I)cccc2/C1=C1/Nc2ccccc2C1=O | inactive | inactive
CC(=O)O/N=C1/C(=C2/C(=O)N(C(C)=O)c3cc(Br)c([N+](=O)[O-])cc32)Nc2ccccc21 | inactive | inactive
COC(=O)c1ccc2c(c1)NC(=C1\C(=O)Nc3c1cccc3C(F)(F)F)/C2=N/OCCN1CCNCC1 | inactive | inactive
CCN(CC)CCO/N=C1/C(=C2/C(=O)Nc3c(Br)cccc32)Nc2ccccc21 | inactive | inactive
O=C1Nc2c(Br)cccc2/C1=C1/Nc2ccccc2/C1=N\O | inactive | inactive
O=C1Nc2c(Br)cccc2/C1=C1/Nc2ccc(/C=N/O)cc2/C1=N\O | inactive | inactive
CN1C(=O)/C(=C2\Nc3ccccc3\C2=N/O)c2cccc(Br)c21 | inactive | inactive
COC(=O)c1ccc2c(c1)C(=N\O)/C(=C1/C(=O)Nc3c1cccc3C(F)(F)F)N2 | inactive | inactive
O=C1Nc2c(cccc2C(F)(F)F)/C1=C1/Nc2ccccc2/C1=N\O | inactive | inactive
COC(=O)c1ccc2c(c1)C(=N\OCCN1CCNCC1)/C(=C1/C(=O)Nc3c1cccc3C(F)(F)F)N2 | inactive | inactive
Cc1cc2c(cc1Br)NC(=O)/C2=C1\Nc2ccccc2C1=O | inactive | inactive
O=C1Nc2c(cccc2C(F)(F)F)/C1=C1/Nc2ccccc2/C1=N\OCCN1CCN(CCO)CC1 | inactive | inactive
O=C1Nc2c(Br)cccc2/C1=C1/Nc2cc(C(=O)O)ccc2/C1=N\O | inactive | inactive
O=C1Nc2c(Br)cccc2/C1=C1/Nc2ccc(/C=N/O)cc2C1=O | inactive | inactive
O=C1Nc2c(cccc2C(F)(F)F)/C1=C1/Nc2ccccc2C1=O | inactive | inactive
O=C1Nc2c(Br)cccc2/C1=C1/Nc2cc(C(=O)O)ccc2/C1=N\OCCN1CCNCC1 | inactive | inactive
O=C1Nc2c(Br)cccc2/C1=C1/Nc2ccc(C(=O)O)cc2/C1=N\O | inactive | inactive
O=C1Nc2ccccc2/C1=C1/Nc2ccccc2C1=O | inactive | inactive
CC(=O)O/N=C1/C(=C2/C(=O)Nc3cc(Br)c([N+](=O)[O-])cc32)Nc2ccccc21 | inactive | inactive
O=C1Nc2c(Br)cccc2/C1=C1/Nc2ccccc2/C1=N\OCCN1CCNCC1 | inactive | inactive
O=C1Nc2ccccc2/C1=C1/Nc2ccccc2/C1=N\O | inactive | inactive
COC(=O)c1ccc2c(c1)C(=O)/C(=C1/C(=O)Nc3c1cccc3C(F)(F)F)N2 | inactive | inactive
N#Cc1ccc2c(c1)C(=N\O)/C(=C1/C(=O)Nc3c1cccc3C(F)(F)F)N2 | inactive | inactive
O=C1Nc2c(F)cccc2/C1=C1/Nc2ccccc2/C1=N\O | inactive | inactive
N#Cc1ccc2c(c1)C(=O)/C(=C1/C(=O)Nc3c1cccc3C(F)(F)F)N2 | inactive | inactive
